Reference: ChEMBL document CHEMBL4390675, “Dopamine D4 Receptor-Selective Compounds Reveal Structure-Activity Relationships that Engender Agonist Efficacy” (J Med Chem, 2019)
Activity calls are given as the source filed them. The rule behind the calls is not given here.

What was measured:
D(4) dopamine receptor [1] = target: T1, D(4) dopamine receptor (Homo sapiens, UniProt P21917); test: Antagonist activity at human D4 receptor expressed in CHOK1 cells assessed as suppression of dopamine-induced inhibition of forskolin-stimulated cAMP accumulation measured after 30 mins by Eu-cAMP tracer based TR-FRET assay; format: functional, cell-based
T1 sequence (P21917 whole entry): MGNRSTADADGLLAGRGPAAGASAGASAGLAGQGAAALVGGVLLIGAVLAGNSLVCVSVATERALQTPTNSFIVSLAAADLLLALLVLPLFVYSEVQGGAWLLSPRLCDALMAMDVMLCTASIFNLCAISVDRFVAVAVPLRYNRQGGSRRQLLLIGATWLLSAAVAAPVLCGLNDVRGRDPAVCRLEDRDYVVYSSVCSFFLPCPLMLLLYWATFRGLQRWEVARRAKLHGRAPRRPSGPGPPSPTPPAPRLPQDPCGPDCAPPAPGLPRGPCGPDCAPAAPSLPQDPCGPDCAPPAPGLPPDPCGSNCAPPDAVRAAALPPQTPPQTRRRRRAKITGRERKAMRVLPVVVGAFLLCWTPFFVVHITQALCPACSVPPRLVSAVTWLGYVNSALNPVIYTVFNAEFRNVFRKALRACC

D(4) dopamine receptor [2] = target: T1, D(4) dopamine receptor; test: Agonist activity at human D4 receptor expressed in CHOK1 cells assessed as inhibition of forskolin-induced cAMP accumulation measured after 30 mins by Eu-cAMP tracer based TR-FRET assay; format: functional, cell-based
How it was run: (§1)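 LANCE Ultra TR-FRET cAMP assay in CHO-K1 cells stably expressing human D2R long isoform or D4R. Cells were plated in HBSS/5 mM HEPES/0.2 μM metabisulfite, then immediately given compound plus forskolin (10 μM final) for 30 min at room temperature. Eu-cAMP tracer and ULight-anti-cAMP were added for 2 h in the dark. Values are % of maximal dopamine signal, nonlinear regression of triplicate runs, n = 3–4.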

D(4) dopamine receptor [3] = target: T1, D(4) dopamine receptor; test: Displacement of [3H]N-methylspiperone from human D4.4 receptor expressed in HEK293 cell membranes measured after 60 mins by scintillation counting method
How it was run: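 Frozen HEK293 membranes stably expressing human D4.4R (30 μg/well) in EBSS-bicarbonate buffer, pH 7.4, were incubated with 0.4 nM [3H]N-methylspiperone and half-log compound dilutions (30% DMSO vehicle) for 60 min at room temperature. Nonspecific binding was defined by 10 μM (+)-butaclamol. Samples were filtered on GF/B filters and counted by scintillation.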

D(4) dopamine receptor [4] = target: T1, D(4) dopamine receptor; test: Agonist activity at human D4 receptor expressed in CHOK1 cells assessed as induction of beta-arrestin recruitment measured after 90 mins by luminescence assay; format: cell-based
How it was run: (§2)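 PathHunter enzyme-complementation assay in CHO-K1 cells stably expressing human D2R long isoform, D3R or D4R, seeded overnight in Ham's F12/10% FBS. Compounds were diluted in PBS with 0.2 μM sodium metabisulfite and applied at multiple concentrations for 90 min at 37 °C. Detection reagent was added for 45–60 min at room temperature, then luminescence was read. Values are % of maximal dopamine response, from nonlinear regression of triplicate runs, mean ± SEM, n = 3–4.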

D(2) dopamine receptor [5] = target: T2, D(2) dopamine receptor (Homo sapiens, UniProt P14416); test: Antagonist activity at human D2L receptor expressed in CHOK1 cells assessed as inhibition of dopamine-induced beta-arrestin recruitment measured after 90 mins by luminescence assay; format: cell-based
How it was run: (§3)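 Antagonist-mode PathHunter β-arrestin assay in CHO-K1 cells stably expressing human D2R long isoform or D3R, seeded overnight. Compound dilutions in PBS with 0.2 μM metabisulfite were co-incubated with an EC80 dopamine concentration for 90 min at 37 °C. Detection reagent was added for 45–60 min at room temperature, then luminescence was read. Values are % of dopamine EC80 response, from nonlinear regression of triplicate runs, n = 3–4.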

D(2) dopamine receptor [6] = target: T2, D(2) dopamine receptor; test: Agonist activity at human D2L receptor expressed in CHOK1 cells assessed as inhibition of forskolin-induced cAMP accumulation measured after 30 mins by Eu-cAMP tracer based TR-FRET assay; format: cell-based; how it was run: as §1
D(2) dopamine receptor [7] = target: T2, D(2) dopamine receptor; test: Antagonist activity at human D2L receptor expressed in CHOK1 cells assessed as inhibition of dopamine-induced beta-arrestin recruitment measured after 90 mins by luminescence assay relative to control; format: cell-based; how it was run: as §3
D(3) dopamine receptor [8] = target: T3, D(3) dopamine receptor (Homo sapiens, UniProt P35462); test: Displacement of [3H]N-methylspiperone from human D3 receptor expressed in HEK293 cell membranes measured after 60 mins by scintillation counting method
How it was run: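 HEK293 cells stably expressing human D3R; membranes in EBSS buffer pH 7.4, stored at −80 °C. 20 μg protein/well with 0.4 nM [3H]N-methylspiperone (final), half-log dilutions in 30% DMSO, in triplicate. 60 min at room temperature, then GF/B filtration. Nonspecific binding with 10 μM (+)-butaclamol.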

D(2) dopamine receptor [9] = target: T2, D(2) dopamine receptor; test: Agonist activity at human D2L receptor expressed in CHOK1 cells assessed as induction of beta-arrestin recruitment measured after 90 mins by luminescence assay; format: cell-based; how it was run: as §2
D(2) dopamine receptor [10] = target: T2, D(2) dopamine receptor; test: Antagonist activity at human D2L receptor expressed in CHOK1 cells assessed as suppression of dopamine-induced inhibition of forskolin-stimulated cAMP accumulation measured after 30 mins by Eu-cAMP tracer based TR-FRET assay relative to dopamine; format: cell-based; conditions: 0.5 h
D(3) dopamine receptor [11] = target: T3, D(3) dopamine receptor; test: Antagonist activity at human D3 receptor expressed in CHOK1 cells assessed as inhibition of dopamine-induced beta-arrestin recruitment measured after 90 mins by luminescence assay; format: cell-based; how it was run: as §3
D(3) dopamine receptor [12] = target: T3, D(3) dopamine receptor; test: Agonist activity at human D3 receptor expressed in CHOK1 cells assessed as induction of beta-arrestin recruitment measured after 90 mins by luminescence assay; format: cell-based; how it was run: as §2
D(4) dopamine receptor [13] = target: T1, D(4) dopamine receptor; test: Antagonist activity at human D4 receptor expressed in CHOK1 cells assessed as inhibition of dopamine-induced beta-arrestin recruitment measured after 90 mins by luminescence assay; format: cell-based
[14] = target: D(1A) dopamine receptor (Homo sapiens) (UniProt P21728); test: Agonist activity at D1 receptor (unknown origin) stably expressed in CHOK1 cells assessed as induction of beta-arrestin recruitment measured after 90 mins by luminescence assay; format: cell-based
[15] = target: D(1B) dopamine receptor (Homo sapiens) (UniProt P21918); test: Agonist activity at D5 receptor (unknown origin) stably expressed in CHOK1 cells assessed as induction of beta-arrestin recruitment measured after 90 mins by luminescence assay; format: cell-based
[16] = target: D(1B) dopamine receptor (Homo sapiens) (UniProt P21918); test: Antagonist activity at D5 receptor (unknown origin) stably expressed in CHOK1 cells assessed as inhibition of dopamine-induced beta-arrestin recruitment measured after 90 mins by luminescence assay; format: cell-based
D(4) dopamine receptor [17] = target: T1, D(4) dopamine receptor; test: Displacement of [3H](R)-(+)-7-OH-DPAT from human D4.4 receptor expressed in HEK293 cell membranes measured after 90 mins by scintillation counting method
How it was run: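 HEK293 cells stably expressing human D4.4R; membranes used fresh in 50 mM Tris, 10 mM MgCl2, 1 mM EDTA, pH 7.4. 60 μg protein/well with 3 nM [3H]-(R)-(+)-7-OH-DPAT (final), half-log dilutions in 30% DMSO, in triplicate. 90 min at room temperature, then GF/B filtration. Nonspecific binding with 10 μM (+)-butaclamol.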

[18] = target: D(1A) dopamine receptor (Homo sapiens) (UniProt P21728); test: Antagonist activity at D1 receptor (unknown origin) stably expressed in CHOK1 cells assessed as inhibition of dopamine-induced beta-arrestin recruitment measured after 90 mins by luminescence assay; format: cell-based
[19] = target: T4, D(4) dopamine receptor (Homo sapiens) (UniProt P21917); test: Antagonist activity at human D4 receptor expressed in CHOK1 cells assessed as suppression of dopamine-induced inhibition of forskolin-stimulated cAMP accumulation measured after 30 mins by Eu-cAMP tracer based TR-FRET assay relative to dopamine; format: functional, cell-based; design: concentration or dose not given beside the values
T4 sequence (whole entry): T1 sequence (P21917 whole entry)

D(3) dopamine receptor [20] = target: T3, D(3) dopamine receptor; test: Displacement of [3H](R)-(+)-7-OH-DPAT from human D3 receptor expressed in HEK293 cell membranes measured after 90 mins by scintillation counting method
How it was run: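 Fresh HEK293 hD3R membranes (40 μg/well) in 50 mM Tris, 10 mM MgCl2, 1 mM EDTA, pH 7.4 were incubated with 0.5 nM [3H]-(R)-(+)-7-OH-DPAT and half-log compound dilutions in 30% DMSO for 90 min at room temperature. Nonspecific binding was defined with 10 μM (+)-butaclamol. Samples were filtered on PEI-soaked GF/B filters and counted by scintillation.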

[21] = target: T4, D(4) dopamine receptor (Homo sapiens); test: Agonist activity at human D4 receptor expressed in CHOK1 cells assessed as inhibition of forskolin-induced cAMP accumulation measured after 30 mins by Eu-cAMP tracer based TR-FRET assay relative to dopamine; format: functional, cell-based; how it was run: as §1
[22] = target: T4, D(4) dopamine receptor (Homo sapiens); test: Agonist activity at human D4 receptor expressed in CHOK1 cells assessed as induction of beta-arrestin recruitment measured after 90 mins by luminescence assay relative to control; format: cell-based; how it was run: as §2
[23] = target: T4, D(4) dopamine receptor (Homo sapiens); test: Antagonist activity at human D4 receptor expressed in CHOK1 cells assessed as inhibition of dopamine-induced beta-arrestin recruitment measured after 90 mins by luminescence assay relative to control; format: cell-based; design: concentration or dose not given beside the values
D(2) dopamine receptor [24] = target: T2, D(2) dopamine receptor; test: Agonist activity at human D2L receptor expressed in CHOK1 cells assessed as inhibition of forskolin-induced cAMP accumulation measured after 30 mins by Eu-cAMP tracer based TR-FRET assay relative to dopamine; format: cell-based; conditions: 0.5 h
D(2) dopamine receptor [25] = target: T2, D(2) dopamine receptor; test: Agonist activity at human D2L receptor expressed in CHOK1 cells assessed as induction of beta-arrestin recruitment measured after 90 mins by luminescence assay relative to control; format: cell-based
How it was run: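 PathHunter enzyme-complementation assay in CHO-K1 cells stably expressing human D2R long isoform, seeded 2625 cells/well and incubated overnight. Compounds diluted in PBS with 0.2 μM sodium metabisulfite, tested at multiple concentrations, 90 min at 37 °C. Detection reagent then 45–60 min at room temperature, luminescence read. Normalized to maximal dopamine response. Nonlinear regression of triplicate runs, n = 3–4.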

D(3) dopamine receptor [26] = target: T3, D(3) dopamine receptor; test: Agonist activity at human D3 receptor expressed in CHOK1 cells assessed as induction of beta-arrestin recruitment measured after 90 mins by luminescence assay relative to control; format: cell-based; how it was run: as §2

T2 sequence (P14416 whole entry, canonical isoform): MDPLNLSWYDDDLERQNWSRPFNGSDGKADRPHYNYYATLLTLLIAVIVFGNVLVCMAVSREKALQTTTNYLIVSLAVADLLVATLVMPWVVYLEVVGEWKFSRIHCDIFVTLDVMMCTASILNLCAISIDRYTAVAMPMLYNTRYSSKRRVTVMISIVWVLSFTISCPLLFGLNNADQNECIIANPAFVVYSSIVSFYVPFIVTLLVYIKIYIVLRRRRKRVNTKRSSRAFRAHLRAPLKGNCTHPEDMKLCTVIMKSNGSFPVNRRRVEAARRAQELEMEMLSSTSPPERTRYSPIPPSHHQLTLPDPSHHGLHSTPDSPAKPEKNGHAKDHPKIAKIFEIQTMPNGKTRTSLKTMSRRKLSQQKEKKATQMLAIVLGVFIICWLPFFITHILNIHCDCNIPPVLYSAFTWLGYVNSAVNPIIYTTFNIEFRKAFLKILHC
Chain of D(1B) dopamine receptor (Homo sapiens) (P21918 whole entry): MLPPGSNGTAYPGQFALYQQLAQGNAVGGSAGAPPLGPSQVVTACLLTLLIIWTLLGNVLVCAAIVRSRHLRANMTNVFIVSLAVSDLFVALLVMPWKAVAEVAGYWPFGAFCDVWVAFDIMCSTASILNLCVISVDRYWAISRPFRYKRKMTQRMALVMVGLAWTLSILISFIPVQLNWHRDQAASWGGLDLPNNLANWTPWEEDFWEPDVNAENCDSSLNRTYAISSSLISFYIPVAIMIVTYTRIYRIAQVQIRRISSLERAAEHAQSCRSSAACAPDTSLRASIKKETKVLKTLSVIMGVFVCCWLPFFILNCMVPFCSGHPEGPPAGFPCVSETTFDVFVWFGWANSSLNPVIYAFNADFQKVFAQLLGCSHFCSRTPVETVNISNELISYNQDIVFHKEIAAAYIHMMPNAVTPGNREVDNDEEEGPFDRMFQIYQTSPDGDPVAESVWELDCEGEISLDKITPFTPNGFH
Chain of D(1A) dopamine receptor (Homo sapiens) (P21728 whole entry): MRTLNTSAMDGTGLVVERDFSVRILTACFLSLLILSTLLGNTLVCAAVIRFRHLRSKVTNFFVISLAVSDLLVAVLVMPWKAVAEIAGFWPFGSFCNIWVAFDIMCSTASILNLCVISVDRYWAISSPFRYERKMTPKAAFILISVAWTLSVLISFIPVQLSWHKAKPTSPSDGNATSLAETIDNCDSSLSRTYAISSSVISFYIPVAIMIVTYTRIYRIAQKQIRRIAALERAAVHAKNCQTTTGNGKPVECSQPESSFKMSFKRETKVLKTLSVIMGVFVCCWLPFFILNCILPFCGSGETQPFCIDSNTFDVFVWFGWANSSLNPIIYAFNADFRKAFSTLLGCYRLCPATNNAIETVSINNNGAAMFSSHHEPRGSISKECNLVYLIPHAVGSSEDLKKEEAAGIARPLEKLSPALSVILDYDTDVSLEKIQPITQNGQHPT
T3 sequence (P35462 whole entry): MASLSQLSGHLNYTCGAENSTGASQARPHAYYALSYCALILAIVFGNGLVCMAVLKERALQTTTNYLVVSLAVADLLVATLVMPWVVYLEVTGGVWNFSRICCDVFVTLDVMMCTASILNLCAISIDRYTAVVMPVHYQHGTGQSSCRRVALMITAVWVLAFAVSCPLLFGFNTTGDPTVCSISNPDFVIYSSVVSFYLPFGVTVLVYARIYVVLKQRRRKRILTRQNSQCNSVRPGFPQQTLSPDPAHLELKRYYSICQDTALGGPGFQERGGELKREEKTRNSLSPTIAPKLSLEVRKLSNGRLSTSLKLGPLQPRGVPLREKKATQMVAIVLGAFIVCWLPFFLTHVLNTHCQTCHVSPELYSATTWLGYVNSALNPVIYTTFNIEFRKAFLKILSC

SMILES	IC50 (D(4) dopamine receptor [1]) [nM]	Ki (D(4) dopamine receptor [3]) [nM]	EC50 (D(4) dopamine receptor [4])	EC50 (D(2) dopamine receptor [6])	INH (D(2) dopamine receptor [7])	Ki (D(3) dopamine receptor [8]) [nM]	EC50 (D(2) dopamine receptor [9])	inhibition (INH) (D(2) dopamine receptor [10]) [%]	EC50 (D(3) dopamine receptor [12])	Activity [14]	Activity [15]	inhibition [16]	EC50 (D(4) dopamine receptor [2]; read-out: EC50) [nM]	Ki (D(4) dopamine receptor [17]) [nM]	inhibition [18]	Ki (D(3) dopamine receptor [20]) [nM]	IC50 (D(3) dopamine receptor [11]; read-out: IC50) [nM]	IC50 (D(4) dopamine receptor [13]; read-out: IC50) [nM]	further results
O=C(CN1CCN(c2ccccn2)CC1)Nc1cncnc1	> 100000	39300	Not Active	Not Active	Not Active	> 50000	Not Active	98.1	Not Active										EC50 (D(4) dopamine receptor [2]): Not Active; IC50 (D(2) dopamine receptor [5]): Not Active; IC50 (D(3) dopamine receptor [11]): Not Active; IC50 (D(4) dopamine receptor [13]): Not Active
Cc1cccc(NC(=O)CN2CCC(c3ccccc3)CC2)c1	2	25.8		Not Active	99.7%	433	Not Active	100	Not Active	inactive	inactive	inactive	15.4	1.4	inactive	777	> 50000	135	EC50 (D(4) dopamine receptor [4]; read-out: EC50): 242 nM; inhibition [19]: 46.7%; Emax [21]: 32.9%; Emax [22]: 14%; inhibition [23]: 93.3%
Cc1cccc(NC(=O)CCN2CCN(c3ccccn3)CC2)c1	1630	297	Not Active		77.7%	3790				inactive	inactive	inactive	612	32.2	inactive	781	> 50000	1090	Emax (D(2) dopamine receptor [24]): 79.7%; Emax (D(2) dopamine receptor [25]): 44.1%; Emax (D(3) dopamine receptor [26]): 41.4%; EC50 (D(3) dopamine receptor [12]; read-out: EC50): 1600 nM
